TAAR1 agonist: agonists of human TAAR1; activation, % at 3 µM; Q96RJ0; CHO RD-HGA16 TAAR1, Fluo-8 calcium fluorescence; vehicle wells 0%, saturating PEA agonist 100%; 360,000 tested, 0.99% active;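 active means activation above the mean activation of all test compounds in the run plus 3 SD, cut at about 38% in these data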
Target sequence (Q96RJ0 whole entry, looked up): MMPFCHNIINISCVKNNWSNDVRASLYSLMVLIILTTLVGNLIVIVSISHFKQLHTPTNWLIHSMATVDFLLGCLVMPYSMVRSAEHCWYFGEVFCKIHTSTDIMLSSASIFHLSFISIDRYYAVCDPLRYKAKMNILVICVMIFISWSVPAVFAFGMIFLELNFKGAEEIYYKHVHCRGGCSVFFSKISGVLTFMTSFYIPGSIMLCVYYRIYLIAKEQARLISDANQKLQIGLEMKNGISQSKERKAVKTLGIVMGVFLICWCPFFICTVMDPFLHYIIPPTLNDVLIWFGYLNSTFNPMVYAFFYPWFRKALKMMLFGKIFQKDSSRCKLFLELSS
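Test system: RD-HGA16 (CHO) cells co-expressing Gα16 and hTAAR1 | Doses: Single dose, 3 µM | Schedule: 17-24 h seeding, 75 min 37 °C dye, 30 min RT | Evaluation: % activation from peak over basal fluorescence ratio, DMSO-to-PEA scaled | Technique: Kinetic Fluo-8 calcium fluorescence | Benchmarks: Low control DMSO, high control PEA (EC100)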
OX1R antag-1: blocks the human orexin 1 receptor | OX1R-expressing cells, FRET antagonist read-out | inhibition, % at 6.6 µM | 330,000 tested, 1.8% active | AID 485270; in the data active means inhibition mostly above about 38%, no sharp cut-off; inactive means mostly below about 40%;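 further: 0% = agonist challenge alone and 100% = reference antagonist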
GPR7 antagonist: antagonists of human GPR7 (neuropeptides B/W receptor 1); P48145; GPR7-expressing cells, fluorescence antagonist assay; inhibition, % at 4.4 µM; 290,000 tested, 1.1% active; in the data active means inhibition above about 16%, passing the limit was not always enough;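 further: cells stimulated with the agonist NPW; 0% = agonist with vehicle and 100% = vehicle without agonist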
Target sequence (P48145 whole entry, looked up): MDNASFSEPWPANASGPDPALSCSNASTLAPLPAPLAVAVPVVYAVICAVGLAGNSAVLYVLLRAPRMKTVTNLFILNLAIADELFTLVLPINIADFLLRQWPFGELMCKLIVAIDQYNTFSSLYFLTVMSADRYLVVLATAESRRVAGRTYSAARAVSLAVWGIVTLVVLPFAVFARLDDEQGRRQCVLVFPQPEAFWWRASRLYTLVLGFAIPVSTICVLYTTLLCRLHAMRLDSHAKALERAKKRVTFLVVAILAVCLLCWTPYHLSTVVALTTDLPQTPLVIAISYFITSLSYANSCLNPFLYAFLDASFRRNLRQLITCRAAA
CHO parental Ca: signal in parental CHO cells, OX1R antagonist counter-screen | parental CHO-K1, ATP-induced calcium, Fluo-8 fluorescence | inhibition, % at 5.6 µM | 330,000 tested, 0.63% active;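 active means inhibition above that plate's mean sample inhibition plus 3 SD, cut at about 26% in these data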;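 further: 0% = ATP-challenged DMSO wells and 100% = DMSO wells without ATP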
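Material: Parental CHO cells | Reagent: ATP | Compound dosing: Single nominal dose of 5.6 µM per compound | Detection: Intracellular calcium via Fluo-8 no-wash fluorescent dye | Read-out: % inhibition of ATP-induced calcium mobilization | Benchmarks: Low control ATP plus DMSO, high control DMSO only | Replicates: Singlicate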
TAAR1 antag: antagonists of human TAAR1; Q96RJ0; CHO RD-HGA16 TAAR1, Fluo-8 calcium fluorescence, antagonist; inhibition, % at 3 µM; 360,000 tested, 1.5% active;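 active means inhibition above a per-plate cutoff, the mean inhibition of test compounds on that plate plus 3 SD, cut at about 49% in these data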;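 further: 0% = DMSO plus EC80 beta-PEA response and 100% = DMSO alone without agonist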
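System: CHO RD-HGA16 cells bearing hTAAR1. Reagent: EC80 β-phenethylamine stimulus. Schedule: seeding 17-24 h prior, 75-min 37 °C, 30-min RT dye loading. Signal: Fluo-8 intracellular calcium dye fluorescence, real-time kinetic reads. Read-out: % inhibition from peak post-agonist over basal fluorescence ratio. Benchmarks: vehicle wells and EC80 agonist wells. Replicates: n of 1.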
OX1R antag-2: human HCRTR1 antagonism; CHO/OX1R cells, Fluo-8 calcium fluorescence, orexin A; 330,000 tested, 0.43% active; inhibition, % at 5 µM; O43613;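 active means inhibition above its plate's threshold, mean inhibition of all tested compounds on the plate plus 3 SD, cut at about 37% in these data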;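 further: 0% = orexin A challenge wells and 100% = SB-334867-A antagonist wells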
nonsel antag count: nonselective antagonism, TAAR1 counter-screen. inhibition, % at 3 µM. shares compounds with TAAR1 antag. 2,400 tested, 77% active. counterscreen cell line, calcium fluorescence, antagonist mode; in the data active means inhibition above about 22%;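 further: CHO-Ga16 host cells stimulated with ATP at an EC80 level; 0% = agonist EC80 plus vehicle and 100% = vehicle without agonist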
TAAR1 antag conf: confirmation of human TAAR1 antagonists; shares compounds with TAAR1 antag; TAAR1-expressing cells, fluorescence antagonist read-out; inhibition, % at 3 µM; 2,400 tested, 40% active; AID 651785; in the data active means inhibition above about 49%;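 further: CHO-Ga16 host cells challenged with agonist PEA near its EC80; 0% = agonist at EC80 plus vehicle and 100% = vehicle with no agonist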
Ga16 ag counter-1: nonselective Ga16 agonist in TAAR1 antagonist counter-screen; shares compounds with TAAR1 antag; Ga16-expressing cells, calcium fluorescence, agonist counterscreen; activation, % at 3 µM; 2,400 tested, 18% active; in the data active means activation above about 12%;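 further: 0% = vehicle wells and 100% = saturating stimulus response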
TAAR1 ag counter: TAAR1 agonism, antagonist counter-screen. shares compounds with TAAR1 antag. hTAAR1 cell line, fluorescence activation, agonist mode. activation, % at 3 µM. 2,400 tested, 2% active. AID 651955; in the data active means activation above about 37%;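 further: CHO cells stably expressing TAAR1 with calcium dye readout; 0% = DMSO vehicle and 100% = full agonist response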
TAAR1 ag conf: human TAAR1 agonism, confirmed; AID 651783; 2,400 tested, 82% active; shares compounds with TAAR1 agonist; activation, % at 3 µM; CHO RD-HGA16 TAAR1, Fluo-8 calcium fluorescence; scaled: DMSO 0%, maximal phenethylamine 100%;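 active means activation above a cutoff set at the run's mean compound activation plus 3 SD, cut at about 39% in these data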
Ga16 ag counter-2: nonselective agonist in parental cells, TAAR1 agonist counter-screen; CHO-Ga16 parental, Fluo-8 calcium fluorescence; normalized to maximal ATP response, DMSO zero; activation, % at 3 µM; shares compounds with TAAR1 agonist; 2,400 tested, 50% active;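 active means activation above the run cutoff, the mean activation over all tested wells plus 3 SD, cut at about 12% in these data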;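 further: 0% = DMSO wells and 100% = maximal ATP response on the peak over basal ratio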
TAAR1 desensitize: human TAAR1 agonist that also desensitizes the receptor; shares compounds with TAAR1 agonist; CHO RD-HGA16 hTAAR1, Fluo-8 calcium, beta-PEA response inhibition; inhibition, % at 3 µM; AID 651951; 2,400 tested, 46% active;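 active means inhibition above the run cutoff, the mean inhibition of all test compounds plus 3 SD, cut at about 49% in these data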;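 further: beta-PEA stimulus applied at its EC80; loss of beta-PEA calcium signal after compound pretreatment read as receptor desensitization; 0% = DMSO with beta-PEA at EC80 and 100% = DMSO alone without agonist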
Ga16 antag count: counter-screen for TAAR1 agonists: nonselective Ga16 antagonists; shares compounds with TAAR1 agonist; CHO-Ga16 ATP-induced calcium, Fluo-8 fluorescence; AID 651952; inhibition, % at 3 µM; 2,400 tested, 39% active;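 active means inhibition above the plate's mean compound inhibition plus 3 SD, computed per plate, cut at about 22% in these data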;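 further: 0% = EC80 ATP with DMSO and 100% = DMSO wells without ATP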
The depositor's hits bear a star; nt = not tested or not shown; + = active, no number. An excerpt weighted towards active compounds, which were near 4.6% of everything screened.

SMILES | TAAR1 agonist | OX1R antag-1 | GPR7 antagonist | CHO parental Ca | TAAR1 antag | OX1R antag-2 | TAAR1 ag conf | Ga16 ag counter-2 | TAAR1 desensitize | Ga16 antag count | others
CCOCCCNC(=O)C(c1ccc(Cl)cc1)N(Cc1cccs1)C(=O)c1ccccn1 (stereo not drawn) | 18 | 7 | 3 | 3 | 71* | -34 | nt | nt | nt | nt | nonsel antag count=21;TAAR1 antag conf=38;Ga16 ag counter-1=9;TAAR1 ag counter=10
O=C(NNC(=S)NC(=O)c1ccccc1Cl)c1cccc([N+](=O)[O-])c1 | 92* | 6 | -7 | 0 | 34 | 11 | 57* | 43* | 22 | 22*
O=C(Cn1cnc2cc([N+](=O)[O-])ccc2c1=O)N(Cc1ccccc1)C1CCS(=O)(=O)C1 (stereo not drawn) | 1 | 49 | 3 | -16 | -5 | -22 | nt | nt | nt | nt
c1ccc(C2CNCCc3ccccc32)cc1 (stereo not drawn) | 64* | 0 | -3 | 0 | 74* | -16 | 95* | 1 | 92* | 8
O=C(/C=C/c1ccccc1)NC(NC(=S)Nc1ccc(Cl)cc1)C(Cl)(Cl)Cl (stereo not drawn) | 8 | 75 | 3 | 4 | 0 | 16 | nt | nt | nt | nt
CN(C(=O)CCc1nc(-c2ccccc2F)no1)c1ccccc1 | 45* | 1 | -15 | 4 | -19 | -10 | 6 | 7 | 4 | 2
CCCCCCn1c(=O)[nH]c2nc3cc(N)c(C)cc3nc2c1=O | 118* | nt | -5 | nt | 72* | nt | 105* | 85* | 48 | 49*
CCC(C)(C)NC(=O)CN(C(=O)CNS(=O)(=O)c1ccc(C)cc1)c1ccc2c(c1)OCCO2 | 52* | 10 | -13 | -20 | -13 | -23 | 82* | 26* | 12 | 8
COc1ccc(Cn2c(N)c(C#N)c3nc4ccccc4nc32)cc1 | 11 | 22 | 18 | -11 | 10 | 28 | nt | nt | nt | nt
O=C(NN1C(=O)C2C3c4ccccc4C(c4ccccc43)[C@@H]2C1=O)c1ccccc1 (stereo partly drawn) | 4 | 11 | 3 | -5 | -2 | -17 | nt | nt | nt | nt
COc1ccc(NC(=O)c2cc(C3CCCCN3S(=O)(=O)c3ccc(F)cc3F)on2)c(C)c1 (stereo not drawn) | 3 | nt | nt | nt | 13 | nt | nt | nt | nt | nt
CC(Cc1ccccc1)N/C=C1/CC(=O)NC1=O (stereo not drawn) | 83* | 9 | -21 | 2 | 54* | -4 | 91* | 3 | 40 | -2
Cc1ccc(N2C(=O)c3cccc4c(N)ccc(c34)C2=O)c2cccnc12 | 230* | 2 | 19* | 65* | 79* | 74* | 105* | 126* | 61* | 69*
COc1ccc(-c2csc(NC3CCCCC3)n2)c(OC)c1 | 3 | 16 | -3 | -3 | -8 | -18 | nt | nt | nt | nt
O=C1c2ccccc2C2N1CCCN2C(=O)c1sc2ccccc2c1Cl (stereo not drawn) | 9 | nt | nt | nt | 31 | nt | nt | nt | nt | nt
CN(C(=O)c1ccc(NC(=O)Cc2ccc([N+](=O)[O-])cc2)cc1)C1CC1 | 77* | 3 | nt | 6 | 39 | 11 | 97* | 41* | 35 | 17
O=C(O)C1=C(C(=O)N2CCN(C(=O)c3ccco3)CC2)CCCC1 | 43* | 3 | -15 | 0 | 13 | 8 | 52* | 2 | 16 | 6
NC(=Nc1ccc(Br)cc1)c1ccccc1 | 50* | 9 | 4 | -6 | 40 | -1 | 55* | 27* | 49 | 18
Cc1ccc(C(=O)C2CC2)cc1C | 1 | nt | nt | nt | -20 | nt | nt | nt | nt | nt
COc1cc(-c2nc3ccccn3c2N)ccc1O | 1 | 16 | 4 | -11 | 3 | -17 | nt | nt | nt | nt
O=C(NCCc1ccco1)C(=O)NCC1OCCCN1S(=O)(=O)c1ccccc1 (stereo not drawn) | 66* | 23 | -11 | -12 | 24 | 7 | 36 | 6 | 10 | 9
CC(C)c1ccc(NC(=O)COC(=O)Cn2cnc3c2c(=O)n(C)c(=O)n3C)cc1 | 1 | nt | nt | nt | -15 | nt | nt | nt | nt | nt
COc1ccc(C2=Nc3ccccc3N(C(=O)c3ccc(C(F)(F)F)cc3)C2C(=O)NCc2ccccc2)cc1 (stereo not drawn) | 2 | nt | nt | nt | -16 | nt | nt | nt | nt | nt
CCCn1cnnc1CNC(=O)C1CCC(=O)N(CCc2ccc(OC)cc2)C1 (stereo not drawn) | 2 | 7 | -4 | -4 | -15 | -3 | nt | nt | nt | nt
CC(=O)N1CCN(c2ccccc2NC(=O)COc2ccccc2C)CC1 | 4 | 8 | 14 | -18 | 28 | -25 | nt | nt | nt | nt
SMILES | TAAR1 agonist | OX1R antag-1 | GPR7 antagonist | CHO parental Ca | TAAR1 antag | OX1R antag-2 | TAAR1 ag conf | Ga16 ag counter-2 | TAAR1 desensitize | Ga16 antag count | others
O=C(NC(=S)NNC(=O)c1ccccc1O)c1ccc(F)cc1 | 90* | 16 | -3 | 4 | 21 | 0 | 55* | 58* | 20 | 22*
CSCC[C@H](NC(=O)COc1ccc(Cl)cc1)C(=O)N1CCC2(CC1)NCCc1[nH]cnc12 | 52* | -4 | -3 | -20 | 3 | -12 | 1 | 0 | -4 | -5
Cc1cnc(NC(=O)CCCSc2nc3ccccc3s2)s1 | 53* | 15 | 5 | -1 | 61* | -19 | 9 | 2 | 2 | 4
CCOC(=O)C1=CCN(S(=O)(=O)c2ccccc2Br)C1c1cccc(C)c1 (stereo not drawn) | 2 | nt | nt | nt | 30 | nt | nt | nt | nt | nt
O=C1NC[C@H](CCCCN2CCN(CCC3CCCCC3)C(=O)C2=O)N(CC2CCCCC2)C1=O | 1 | nt | nt | nt | -3 | nt | nt | nt | nt | nt
Cc1cc(C)cc(-n2c3ccc(NC(=S)NC4CCCCC4)cc3c(=O)n2C)c1 | 3 | nt | nt | nt | -5 | nt | nt | nt | nt | nt
COC(=O)C1=C(C)N(Cc2cccc(C(F)(F)F)c2)C(=NCC2CC2)NC1c1ccccc1C(F)(F)F (stereo not drawn) | 9 | nt | nt | nt | 15 | nt | nt | nt | nt | nt

Screens: PubChem BioAssay, The Scripps Research Institute Molecular Screening Center
